*1 amine or outer side, *2 acyl side, *3 side chain or, on linkers, in order; H or OH if unused. Where a SMILES comes first, the peptide text is derived from it. Bridges are numbered along the chain shown (N, C = ends). Triazole bridges read from a SMILES are 1,4-linked. [ ]: non-standard residue; d: D form. The star is where a group is joined. RhodamineB = CCN(CC)c1ccc2c(-c3ccccc3C(=O)*)c3ccc(=[N+](CC)CC)cc-3oc2c1; Lys(N3) = [N-]=[N+]=NCCCC[C@H](N)C(=O)O; NMeGABA = CN(CCCC(=O)[*:2])[*:1]; Pra = C#CC[C@H](N)C(=O)O

For assay [1], the target named is D570-A583 epitope of proMMP2 (Fluo-epitope) (Homo sapiens, UniProt P08253). In words: FRET binding assay. The settings on record: 100 nM Fluo-epitope, varying Rhod-peptide. A digest of the protocol:
(§1)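 Fluorescein-labelled epitope held at 100 nM final and mixed with a concentration series of rhodamine-tagged cyclic peptide. Mixtures were incubated 30 min, then FRET intensity was read on a microplate reader. Each point used individually prepared triplicate samples.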

The test system of assay [2] is Fluo-M5 (middle segment scrambled epitope). In words: FRET binding assay with partially scrambled epitope M5. The note with it: 100 nM Fluo-epitope variation. In short, it runs like this: as §1
Assay [3] deals with Fluo-C5 (C-terminal scrambled epitope). Briefly: FRET binding assay with partially scrambled epitope C5. The settings on record: 100 nM Fluo-epitope variation. A digest of the protocol: as §1
For assay [4], the system named is Fluo-N5 (N-terminal scrambled epitope). Briefly: FRET binding assay with partially scrambled epitope N5. The settings on record: 100 nM Fluo-epitope variation. In short, it runs like this:
as §1

Assay [5] addresses Fluo-epitope (fluorescein-labeled D570-A583 epitope of proMMP2) (human). Briefly: FRET or BRET.

Turning to `CCN(CC)c1ccc2c(-c3ccccc3C(=O)N(C)CCCC(=O)N[C@H]3Cc4cn(nn4)CCCC[C@@H](C(N)=O)NC(=O)[C@H](Cc4ccc(O)cc4)NC(=O)[C@@H]4CCCN4C(=O)[C@H](Cc4c[nH]cn4)NC(=O)[C@@H]4CCCN4C(=O)[C@H](Cc4c[nH]c5ccccc45)NC3=O)c3ccc(=[N+](CC)CC)cc-3oc2c1` [Rhod-cy(WPHPY)] (RhodamineB-[NMeGABA][Pra]WPHPY[Lys(N3)]-NH2; triazole 2-8; N-terminus assumed), the “binding affinity to the epitope (FRET)” value in assay [1] is “highest binding affinity”. Also, in assay [2], the “binding to scrambled epitope M5 (FRET)” value is on record as “retained the binding affinity”. The “binding to scrambled epitope C5 (FRET)” value in assay [3] is on record as “not able to bind”. Besides, in assay [4], the “binding to scrambled epitope N5 (FRET)” value is “retained the binding affinity”.
By Kd is commonly meant the free concentration of one partner at which half of the binding sites on the other are occupied at equilibrium, for simple one-to-one binding. A higher Kd goes with a looser complex. As to cy(WPHPY) (peptide), in assay [5], the Kd amounted to 1 nM.

Source of the values: PMC7437931 (Journal of medicinal chemistry, 2020).
